Measurements taken from PMC11235002 (BMJ Oncology, 2024).

Key:
T-cell = conditions: in vitro; cited from earlier work
urea cycle = experiment: Urea cycle inhibition monitored via orotic acid levels; type: in vivo, human
syngeneic mouse models = conditions: multiple syngeneic mouse models; cited from earlier work
[1] = system: patients with advanced or metastatic solid tumours; experiment: Safety: treatment-emergent adverse events; type: in vivo, human
Summary of the method: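 Safety covered monotherapy Parts 1a/2, with oral tablet or capsule dosing twice daily on days 1–28 of 28-day cycles. TEAEs were graded by CTCAE v4.03, which counts malignant progression as an AE. Laboratory values, vital signs and physical examinations were also monitored. The safety population was all patients receiving ≥1 dose. DLTs were defined as grade 3–4 toxicities, urea cycle inhibition, or AUC0–12h >100 µg.h/mL.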

C[C@H](N)C(=O)N1C[C@H](CCCB(O)O)[C@](N)(C(=O)O)C1 [INCB001158]
T-cell immunosuppression (T-cell): reversed T-cell immunosuppression in vitro
orotic acid levels (urea cycle; 150 mg two times per day, highest dose level tested, no symptomatic nor clinically significant urea cycle inhibition): apparent increase in orotic acid levels
patients with urinary orotic acid levels >10× the upper limit of normal (urea cycle; monotherapy, all asymptomatic): four
tumour growth (syngeneic mouse models): reduced tumour growth
TEAEs leading to dose reduction ([1]; monotherapy): no TEAE led to dose reduction
recommended phase 2 dose (RP2D) ([1]; monotherapy): 100 mg two times per day
serious TEAE abdominal pain ([1]; monotherapy): 5.6%
serious TEAE back pain ([1]; monotherapy): 2.8%
serious TEAE cellulitis ([1]; monotherapy): 2.8%
serious TEAE malignant neoplasm progression ([1]; monotherapy): 4.7%
serious TEAE small-intestinal obstruction ([1]; monotherapy): 2.8%
ALT increased, any-grade TEAE ([1]; monotherapy 50 mg bid (n=8)): 0 n (%)
AST increased, any-grade TEAE ([1]; monotherapy 50 mg bid (n=8)): 1 (12.5) n (%)
Abdominal pain, any-grade TEAE ([1]; monotherapy 50 mg bid (n=8)): 2 (25.0) n (%)
Abdominal pain, grade ≥3 TEAE ([1]; monotherapy 50 mg bid (n=8)): 1 (12.5) n (%)
Anaemia, any-grade TEAE ([1]; monotherapy 50 mg bid (n=8)): 3 (37.5) n (%)
Anaemia, grade ≥3 TEAE ([1]; monotherapy 50 mg bid (n=8)): 1 (12.5) n (%)
Any TEAE ([1]; monotherapy 50 mg bid (n=8)): 7 (87.5) n (%)
Any grade ≥3 TEAE ([1]; monotherapy 50 mg bid (n=8)): 6 (75.0) n (%)
Any irTEAE ([1]; monotherapy 50 mg bid (n=8)): 0 n (%)
Colitis, irTEAE ([1]; monotherapy 50 mg bid (n=8)): 0 n (%)
Constipation, any-grade TEAE ([1]; monotherapy 50 mg bid (n=8)): 2 (25.0) n (%)
Decreased appetite, any-grade TEAE ([1]; monotherapy 50 mg bid (n=8)): 0 n (%)
Diarrhoea, any-grade TEAE ([1]; monotherapy 50 mg bid (n=8)): 0 n (%)
Fatigue, any-grade TEAE ([1]; monotherapy 50 mg bid (n=8)): 1 (12.5) n (%)
Fatigue, grade ≥3 TEAE ([1]; monotherapy 50 mg bid (n=8)): 0 n (%)
Hypoalbuminaemia, any-grade TEAE ([1]; monotherapy 50 mg bid (n=8)): 0 n (%)
Hyponatraemia, any-grade TEAE ([1]; monotherapy 50 mg bid (n=8)): 0 n (%)
Hyponatraemia, grade ≥3 TEAE ([1]; monotherapy 50 mg bid (n=8)): 0 n (%)
Malignant neoplasm progression, grade ≥3 TEAE ([1]; monotherapy 50 mg bid (n=8)): 0 n (%)
Nausea, any-grade TEAE ([1]; monotherapy 50 mg bid (n=8)): 2 (25.0) n (%)
Oedema peripheral, any-grade TEAE ([1]; monotherapy 50 mg bid (n=8)): 2 (25.0) n (%)
Vomiting, any-grade TEAE ([1]; monotherapy 50 mg bid (n=8)): 2 (25.0) n (%)
ALT increased, any-grade TEAE ([1]; monotherapy 75 mg bid (n=7)): 0 n (%)
AST increased, any-grade TEAE ([1]; monotherapy 75 mg bid (n=7)): 0 n (%)
Abdominal pain, any-grade TEAE ([1]; monotherapy 75 mg bid (n=7)): 0 n (%)
Abdominal pain, grade ≥3 TEAE ([1]; monotherapy 75 mg bid (n=7)): 0 n (%)
Anaemia, any-grade TEAE ([1]; monotherapy 75 mg bid (n=7)): 3 (42.9) n (%)
Anaemia, grade ≥3 TEAE ([1]; monotherapy 75 mg bid (n=7)): 1 (14.3) n (%)
Any TEAE ([1]; monotherapy 75 mg bid (n=7)): 7 (100.0) n (%)
Any grade ≥3 TEAE ([1]; monotherapy 75 mg bid (n=7)): 2 (28.6) n (%)
Any irTEAE ([1]; monotherapy 75 mg bid (n=7)): 0 n (%)
Colitis, irTEAE ([1]; monotherapy 75 mg bid (n=7)): 0 n (%)
Constipation, any-grade TEAE ([1]; monotherapy 75 mg bid (n=7)): 1 (14.3) n (%)
Decreased appetite, any-grade TEAE ([1]; monotherapy 75 mg bid (n=7)): 2 (28.6) n (%)
Diarrhoea, any-grade TEAE ([1]; monotherapy 75 mg bid (n=7)): 0 n (%)
Fatigue, any-grade TEAE ([1]; monotherapy 75 mg bid (n=7)): 3 (42.9) n (%)
Fatigue, grade ≥3 TEAE ([1]; monotherapy 75 mg bid (n=7)): 0 n (%)
Hypoalbuminaemia, any-grade TEAE ([1]; monotherapy 75 mg bid (n=7)): 0 n (%)
Hyponatraemia, any-grade TEAE ([1]; monotherapy 75 mg bid (n=7)): 1 (14.3) n (%)
Hyponatraemia, grade ≥3 TEAE ([1]; monotherapy 75 mg bid (n=7)): 0 n (%)
Malignant neoplasm progression, grade ≥3 TEAE ([1]; monotherapy 75 mg bid (n=7)): 0 n (%)
Nausea, any-grade TEAE ([1]; monotherapy 75 mg bid (n=7)): 3 (42.9) n (%)
Oedema peripheral, any-grade TEAE ([1]; monotherapy 75 mg bid (n=7)): 0 n (%)
Vomiting, any-grade TEAE ([1]; monotherapy 75 mg bid (n=7)): 3 (42.9) n (%)
ALT increased, any-grade TEAE ([1]; monotherapy 100 mg bid (n=85)): 4 (4.7) n (%)
AST increased, any-grade TEAE ([1]; monotherapy 100 mg bid (n=85)): 8 (9.4) n (%)
Abdominal pain, any-grade TEAE ([1]; monotherapy 100 mg bid (n=85)): 15 (17.6) n (%)
Abdominal pain, grade ≥3 TEAE ([1]; monotherapy 100 mg bid (n=85)): 5 (5.9) n (%)
Anaemia, any-grade TEAE ([1]; monotherapy 100 mg bid (n=85)): 11 (12.9) n (%)
Anaemia, grade ≥3 TEAE ([1]; monotherapy 100 mg bid (n=85)): 4 (4.7) n (%)
Any TEAE ([1]; monotherapy 100 mg bid (n=85)): 81 (95.3) n (%)
Any grade ≥3 TEAE ([1]; monotherapy 100 mg bid (n=85)): 40 (47.1) n (%)
Any irTEAE ([1]; monotherapy 100 mg bid (n=85)): 1 (1.2) n (%)
Constipation, any-grade TEAE ([1]; monotherapy 100 mg bid (n=85)): 18 (21.2) n (%)
Decreased appetite, any-grade TEAE ([1]; monotherapy 100 mg bid (n=85)): 17 (20.0) n (%)
Diarrhoea, any-grade TEAE ([1]; monotherapy 100 mg bid (n=85)): 5 (5.9) n (%)
